Beta apoptosis: inhibitors of cytokine-induced beta cell apoptosis, primary screen, luminescence; protection from apoptosis, % (no concentration beside the values); 0.8% of 300,000 active; AID 435005, 2010; INS-1E cytokine-induced death, ATP luminescence, 48 h; percent of positive-control rescue, neutral wells zero;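 active means Every replicate reaches about 75%, or at least half do and their mean reaches it too, limit read from the data; inconclusive means At least half of replicates reach the limit but their mean does not; inactive means Under half of replicates reach the limit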;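 further: 0% = cytokine-treated negative control wells and 100% = positive control rescue; higher means more ATP so stronger rescue from cytokine killing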
SKKanGAS inh: S. pyogenes SKKanGAS growth inhibitors in kanamycin, primary screen, streptokinase expression inhibitor project, SKKanGAS strain, BacTiter-Glo luminescence; AID 1662, 2009; inhibition, % at 7.5 µM; 1.3% of 300,000 active; 6 h;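 active means mean replicate score, as percent of positive control median, at least 50; inconclusive means mean below 50 but one replicate at or above 50; inactive means mean and every replicate below 50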;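 further: strain carries kanamycin resistance gene driven by streptokinase promoter and grows in 40 µg/ml kanamycin; loss of luminescence reflects streptokinase promoter inhibition or plain growth inhibition; 0% = median of DMSO wells and 100% = positive control at its reference dose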
Mdm2-MdmX inh: inhibitors of human Mdm2-MdmX association, primary screen, cell-based, luminescence, split luciferase, SaOS-2, uHTS; SaOS-2 split-luciferase Mdm2/MdmX complementation; inhibition, % at 8 µM; 3% of 330,000 active; AID 485346, 2010;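 active means inhibition of at least 50% at 8 µM in the primary screen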
Target sequence (O15151 whole entry, looked up): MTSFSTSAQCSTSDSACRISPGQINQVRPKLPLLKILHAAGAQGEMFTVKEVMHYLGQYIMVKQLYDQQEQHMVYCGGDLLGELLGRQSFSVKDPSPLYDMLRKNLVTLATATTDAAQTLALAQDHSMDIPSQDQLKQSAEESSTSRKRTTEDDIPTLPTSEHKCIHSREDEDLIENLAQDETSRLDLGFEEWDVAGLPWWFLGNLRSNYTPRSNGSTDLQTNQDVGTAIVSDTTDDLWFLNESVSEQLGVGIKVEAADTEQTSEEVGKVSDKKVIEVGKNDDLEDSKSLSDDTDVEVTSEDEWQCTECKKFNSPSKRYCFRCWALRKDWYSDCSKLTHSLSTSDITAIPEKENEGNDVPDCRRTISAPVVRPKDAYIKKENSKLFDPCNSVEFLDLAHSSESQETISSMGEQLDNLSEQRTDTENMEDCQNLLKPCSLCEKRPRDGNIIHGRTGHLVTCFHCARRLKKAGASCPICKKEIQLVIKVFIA
Target sequence (Q00987 whole entry, looked up): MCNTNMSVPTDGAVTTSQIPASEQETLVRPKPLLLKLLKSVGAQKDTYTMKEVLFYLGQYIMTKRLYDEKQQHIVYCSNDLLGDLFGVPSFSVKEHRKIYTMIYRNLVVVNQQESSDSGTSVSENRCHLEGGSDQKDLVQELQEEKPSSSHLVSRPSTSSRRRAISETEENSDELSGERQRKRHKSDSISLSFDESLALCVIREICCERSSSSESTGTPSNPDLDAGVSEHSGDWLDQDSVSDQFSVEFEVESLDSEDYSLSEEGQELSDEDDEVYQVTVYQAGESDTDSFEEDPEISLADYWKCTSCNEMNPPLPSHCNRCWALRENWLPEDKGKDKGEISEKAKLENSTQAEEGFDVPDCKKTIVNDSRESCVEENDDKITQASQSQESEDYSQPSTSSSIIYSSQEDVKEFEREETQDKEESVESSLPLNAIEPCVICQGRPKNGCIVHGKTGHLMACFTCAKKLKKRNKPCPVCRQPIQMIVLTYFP
UPR XBP1 act: activators of adaptive XBP1 UPR arm, primary screen, cell-based, CHO-XBP1 luciferase reporter, luminescence, uHTS; IRE1-XBP1 UPR activation; percent of tunicamycin response, DMSO as zero; activation, % at 20 µM; 0.33% of 330,000 active;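 active means versus positive control, 20 µM dose yields 30% or more activation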;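 further: 100% = tunicamycin at 10 µg/mL and 0% = DMSO only wells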
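Material: IRE1-XBP1 luciferase reporter CHO line / Quantity: one thousand reporter cells per well / Buffer or medium: F12 with 10% serum / Compound: 20 µM single concentration, DMSO 1% / Times: 6 h treatment, 37 °C / Detection: Steady-Glo luciferase glow luminescence, 10 min after reagent addition / Benchmarks: tunicamycin high, DMSO low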
CHOP UPR activ: activators of apoptotic CHOP UPR arm, primary screen, cell-based, CHO-CHOP luciferase reporter, luminescence, uHTS. UPR activation; percent of tunicamycin response over DMSO baseline. activation, % at 10 µM. 0.34% of 330,000 active;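 active means at 10 µM dose, activation of 40% or more, normalized to positive control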;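 further: 100% = tunicamycin at 10 µg/mL and 0% = DMSO alone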
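Assay system: CHO cells with stable CHOP pathway luciferase reporter; Buffer or medium: F12 plus 10% serum; Times: 16-18 h cell attachment, then 6 h compound exposure, 37 °C; Signal: luciferase luminescence; Read-out basis: percent activation relative to tunicamycin control; Control set: tunicamycin high control, DMSO low control.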
CSC inhib: cancer stem cell viability inhibitors, primary screen, luminescence. 1.1% of 300,000 active. inhibition, % at 7.5 µM. cancer stem cell-like cells viability; in the data active means inhibition above about 75%; inconclusive means no clear call, values can overlap the other calls; tested in HMLE shEcad cells
Numbers without * were called inactive; ? = inconclusive; . = no result given. This is a sample that favours compounds with a hit; in the whole collection about 4.8% have one here.

SMILES	Beta apoptosis	SKKanGAS inh	Mdm2-MdmX inh	UPR XBP1 act	CHOP UPR activ	CSC inhib
CC1=NN(c2ccccc2)C(=O)/C1=C\C=C1\N(C)c2ccccc2C1(C)C	19	-1	18	-3	-2	79*
Cc1ccc(S(=O)(=O)N2CCC(C(=O)OC(C)C(=O)N(C)c3ccccc3)CC2)cc1C (stereo not given)	4	.	24	-5	-2	.
Cc1ccccc1/C=N/Nc1nc2ccccc2[nH]1	.	68*	-1	0	5	-26
COC(=O)c1cccc(NC(=S)NCc2ccc(Cl)cc2)c1	0	62*	30	-3	2	-8
C=CCN1C(=O)/C(=C/c2ccc(OC(C)=O)c(OCC)c2[N+](=O)[O-])SC1=S	.	77*	.	.	.	.
COc1ccc(NC(=O)COC(=O)c2c3c(nc4ccccc24)CCCC3)cc1Cl	-9	61*	19	4	1	51
C(/CCc1ccccc1)=N\Nc1nc2ccccc2[nH]1	88*	4	45	0	5	-2
COc1ccc(-c2c(C#Cc3ccsc3)c3cc(-c4ccc(C(N)=O)cc4)ccc3n2C)cc1	-1	.	-2	2	1	.
COc1ccc(Nc2nnc(-c3ccccc3)c3ccccc23)cc1C(=O)N1CCCCC1	-1	-4	25	2	2	97*
COc1cc(N/N=C/c2ccc(N(C)C)cc2)ncn1	3	8	-133	-11	-3	4
Cc1cc(C)cc(NS(=O)(=O)c2ccc3c(c2)c(=O)n(C)c(=O)n3C)c1	8	4	39	-4	-1	102*
COc1ccc(/C(C)=N/NC(=O)CNC(=O)COc2ccccc2)c(OC)c1	-5	5	23	-3	2	-18
Cc1cccc(NC(=O)c2nc[nH]c2C(=O)NCc2ccccc2)c1	-5	.	23	-2	0	19
Cc1[nH]n(-c2cccc3ccccc23)c(=O)c1/C=N/NC(=O)c1cccc([N+](=O)[O-])c1	7	53*	20	-2	1	10
Cc1ccc(NC(=O)NCc2ccccn2)c(C)c1	2	.	6	-4	1	-5
CC(=O)c1ccc(NC(=S)Nc2ccc(Br)c(Cl)c2)cc1	-5	95*	-27	-2	1	.
O=C(NCCc1ccc(Cl)cc1)Nc1ccc(F)cc1	-4	-14	5	0	4	-4
CCC1CCCCN1S(=O)(=O)c1ccc(C(=O)Nc2nnc(C3CC3)o2)cc1 (stereo not given)	4	60*	43	-3	2	26
COc1cc(Cl)cc(/C=C/c2ccc3cccc(O)c3n2)c1OC	25	87*	49	3	4	46
Clc1ccc(-c2csc(Nc3ccccc3)[n+]2Cc2ccco2)c(Cl)c1	.	79*	.	.	.	.
CN1/C(=C\C(=S)NC(=O)c2cccc(Br)c2)C(C)(C)c2ccccc21	116*	-7	16	1	0	10
Cc1ccc(NNC(=O)C(O)(c2cccc(C(F)(F)F)c2)c2cccc(C(F)(F)F)c2)cc1	3	29	4	-1	0	99*
O=C(Nc1ccccn1)c1sc2cccc(F)c2c1Cl	3	.	-63	-2	-4	-4
CC(=O)c1ccc(N2CCN(C(=O)Cn3cnc(S(=O)(=O)N4CCCCC4)c3)CC2)cc1	.	-8	-24	-2	1	.
CCOc1ccc(-n2cc(-c3ccccc3)c3c(=S)nc[nH]c32)cc1	12	77*	28	-1	1	32
SMILES	Beta apoptosis	SKKanGAS inh	Mdm2-MdmX inh	UPR XBP1 act	CHOP UPR activ	CSC inhib
O=C(CNC(=O)c1ccccc1)N/N=C/c1cc(Br)ccc1O	75	-4	40	-1	2	21
COc1ncnc2c1sc1nc(-c3ccccc3)c3c(c12)CCCC3	1	-18	33	3	-3	10
O=C(c1cc(C2CC2)nn1-c1ccccc1)N1CCN(Cc2ccccc2F)CC1	.	.	3	0	1	.
c1ccc2c(c1)ncn2CCCCOc1ccc2c(c1)CCC2	91*	0	14	2	-1	0
COc1ccccc1-c1nnc(NC(=O)c2ccc(S(=O)(=O)N(C)CC3CCCO3)cc2)o1 (stereo not given)	-9	54*	1	-5	0	-6
CCC(=O)NC(c1cccs1)c1cc([N+](=O)[O-])c2cccnc2c1O (stereo not given)	58	47	36	-3	-1	109*
COc1ccc2c(c1)c(C(C)=O)c(C)n2CCc1ccccc1	-8	-6	35	-2	-1	-7
Cc1ccc2oc(-c3ccc(NC(=O)c4cccnc4)cc3)nc2c1	86*	10	-145	0	5	.
O=S(=O)(c1ccc2c(c1)OCCO2)N1CCN(c2ncnc3sccc23)CC1	81*	4	24	1	3	23
Cc1cc(=O)c(C(=O)O)cn1Nc1ccc(Cl)cc1	-1	65*	-16	0	1	-5
O=C(Nc1ccc(N2CCN(C(=O)c3ccc(Cl)cc3)CC2)cc1)c1cccnc1	104*	6	25	2	1	0
O=c1cc(O)c2c(=O)n(C3CCCCC3)c3ccccc3c2o1	5	27	17	7	0	-3
CC1CCCCN1S(=O)(=O)c1ccc(C(=O)Nc2nnc(-c3ccncc3)o2)cc1 (stereo not given)	15	27	22	0	-2	29
O=C(N/N=C/c1cc(Cl)cc(Cl)c1O)c1ccncc1	51	88*	34	0	-3	9
CCc1cc[n+](C2=C([O-])c3ccccc3C(=O)/C2=N\S(=O)(=O)c2cccs2)cc1	106*	89*	29	-2	6	3
C=CC[C@H](CC(=O)N(CCO)Cc1ccccc1)C(=O)N[C@@H](COC(=O)[C@@H](CC=C)CC(=O)OC(C)(C)C)Cc1c[nH]c2ccccc12	6	.	49	-4	6	.
N#Cc1ccc(Cl)cc1NC(=O)CSc1nc2nc(-c3cccs3)cc(C(F)(F)F)c2c(=O)[nH]1	0	55*	17	-2	-1	14
COC(=O)c1ccc(CNC(=O)COC(=O)c2ccccc2-c2ccccc2)cc1	2	25	-5	-2	4	-4
Cc1ccc(Cn2nc(C)c(C(=O)NCC(c3cccs3)N3CCOCC3)c2Cl)cc1 (stereo not given)	0	0	13	-4	-1	3
